# Source: PubChem BioAssay (several laboratories)
# In the library only some 2.5% were active in any assay of this set; here they are far more common.
# dFosB act-1: activators of delta FosB homodimer, primary screen, biochemical, fluorescence polarization, TAMRA-CDK5 oligo, single point. Protein FosB (Mus musculus), P13346. purified delta FosB; percent of positive-control signal above neutral wells. activation, % at 25 µM. 340,000 compounds, 0.99% hits;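 active means mean activation above about 17%, with every replicate also reaching it, limit read from the data, passing the limit was not always enough; inconclusive means only one of the two conditions met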
# VIM-2 inhibitor: VIM-2 metallo-beta-lactamase inhibitors, primary screen, biochemical, epi-absorbance readout, Pseudomonas aeruginosa enzyme; purified VIM-2, nitrocefin hydrolysis, epi-absorbance fluorescence; inhibition, % at 5.6 µM; 290,000 compounds, 0.89% hits;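 active means inhibition above the mean of all tested compounds plus 3 SD, cutoff set per screening run, cut at about 7.5% in these data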;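 further: red hydrolysis product quenches plate fluorescence so inhibitors raise well fluorescence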
# IMP-1 inh: IMP-1 metallo-beta-lactamase inhibitors, primary screen, biochemical, epi-absorbance readout, Pseudomonas aeruginosa enzyme; metallo-beta-lactamase IMP-1 (Pseudomonas aeruginosa); purified IMP-1, nitrocefin hydrolysis, epi-absorbance fluorescence; inhibition, % at 5.6 µM; 290,000 compounds, 0.45% hits; AID 1556, 2009;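 active means inhibition above the mean plus 3 SD of all compounds in the same screening run, cut at about 4.5% in these data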
#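 Assay system: purified recombinant IMP-1 beta-lactamase. Input: IMP-1 0.2 nM before substrate addition. Buffer or medium: Zinc- and detergent-supplemented HEPES buffer, pH 7.1. Schedule: 25 °C, 15 min preincubation, 25 min reaction. Signal: Epi-absorbance fluorescence, 480 nm excitation, 530 nm emission. Evaluation: percent inhibition from optical density relative to buffer-blank wells.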
# HTR2A ag: mouse Htr2a agonists via beta-arrestin recruitment, primary screen, cell-based, luminescence; CHO-K1 mHTR2A beta-arrestin complementation; percent of 30 µM serotonin response; 360,000 compounds, 0.66% hits; activation, % at 7.6 µM; 5-hydroxytryptamine receptor 2A (Mus musculus), P35363;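 active means activation above a run cutoff, the mean activation of all tested compounds plus 3 SD, cut at about 14% in these data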
# Target sequence (P35363 whole entry, looked up): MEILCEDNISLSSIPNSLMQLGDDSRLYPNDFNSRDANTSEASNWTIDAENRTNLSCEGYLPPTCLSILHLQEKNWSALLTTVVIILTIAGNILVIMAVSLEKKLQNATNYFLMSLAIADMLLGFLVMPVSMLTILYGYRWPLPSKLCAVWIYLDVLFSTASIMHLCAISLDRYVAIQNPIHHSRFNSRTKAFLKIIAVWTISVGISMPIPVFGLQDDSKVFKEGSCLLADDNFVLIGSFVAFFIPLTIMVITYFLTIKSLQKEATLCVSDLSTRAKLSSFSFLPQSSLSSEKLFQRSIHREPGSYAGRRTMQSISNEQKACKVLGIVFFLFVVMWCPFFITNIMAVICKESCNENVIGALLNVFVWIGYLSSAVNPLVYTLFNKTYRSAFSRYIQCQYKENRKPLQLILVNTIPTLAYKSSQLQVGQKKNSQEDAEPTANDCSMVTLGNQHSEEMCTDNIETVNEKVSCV
# dFosB act-2: activators of mouse delta FosB DNA binding, confirmation, biochemical, fluorescence polarization, TAMRA-CDK5 oligo, cherry-picked samples | 2,400 tested, under 10 active | purified delta FosB; normalised: neutral wells 0, positive control 100 | activation, % at 24.9 µM | shares compounds with dFosB act-1;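 active means highest replicate activation at or above 34% and every replicate reaching that threshold; inconclusive means meets only one of the two criteria; inactive means meets neither criterion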;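 further: higher polarization means more probe DNA bound by delta FosB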
# A number is an active result; – = inactive; ? = inconclusive; · = not tested or not shown.
SMILES,dFosB act-1,VIM-2 inhibitor,IMP-1 inh,HTR2A ag,dFosB act-2
CC1=NNC(=O)C1CC(=O)N/N=C/c1sccc1C (stereo not drawn),–,–,–,–,·
Cc1cccc(/C=N/NC(=O)c2ccc(NC(=O)c3ccc(Cl)cc3)cc2)n1,41,–,–,–,–
O=C(NC(Cc1ccccc1)c1nc2ccccc2[nH]1)c1ccc(Cl)c([N+](=O)[O-])c1 (stereo not drawn),31,–,–,–,–
CCOC(=O)N1CCC(N2C(=O)c3ccc(C(=O)Nc4ccc(OC)cc4)cc3C2=O)CC1,30,–,–,–,–
COc1ccccc1NC(=O)c1oc2ccccc2c1NC(=O)C1CC1,24,–,–,–,–
CCOC(=O)c1ccc(S(=O)(=O)NNC(=O)COc2cccc(C)c2)cc1,–,–,–,–,·
Cc1cccc2c1-c1sc(C(=O)Nc3nccs3)cc1CO2,?,–,–,–,·
CNc1c(NS(=O)(=O)c2ccc(OC)c(Cl)c2)c(=O)oc2ccccc12,64.5,–,–,–,–
CCNC(=O)Cn1cc(C(F)(F)F)cc(Cl)c1=O,–,–,–,–,·
CCC(C)(C)C1CCC2(CC1)NC(=O)N(CC(=O)Nc1nc(-c3ccc(C)cc3)cs1)C2=O (stereo not drawn),34.5,–,–,–,–
O=C(c1ccc2c(c1)OCCO2)C1CCN(C(=O)Nc2ccc(F)cc2)CC1,–,–,–,–,·
S=C(NCc1ccc2c(c1)OCO2)Nc1ccc(-c2nc3ccccc3[nH]2)cc1,32,–,–,–,–
Cc1ccc2nc(NC(=O)c3ccc4ncsc4c3)sc2c1,21.7,–,–,–,–
O=[N+]([O-])c1ccc(N2CCN(CC3CCCCC3)CC2)cc1,–,–,–,–,·
COCCN1C(=O)CSCC1(C)C(=O)NC(C)C (stereo not drawn),·,·,·,–,·
COc1ccc(-c2cc(C)no2)cc1S(=O)(=O)N1CCOc2ccc(C)cc21,44,–,–,–,–
Cc1cc(C(=O)N/N=C\c2ccc(COc3ccc([N+](=O)[O-])cc3)o2)ccc1[N+](=O)[O-],36.0,–,–,–,–
CCN(CC)C(=O)COc1ccc(C=O)cc1OC,–,–,–,–,·
O=C(COc1ccc(Br)cc1)Nc1ccccc1C(=O)NC1CC1,28.8,·,·,–,–
O=C(Nc1nccs1)c1cc2c(s1)-c1ccccc1OC2,37,–,–,–,–
O=C1CC(C(=O)Nc2ccc(F)cc2)S/C(=N\N=C\c2ccco2)N1 (stereo not drawn),33,–,–,–,–
C=CCn1c(SCC(=O)c2ccc(OC)cc2)nnc1-c1ccc2c(c1)OCO2,–,–,–,–,·
CC(C(=O)N(C)C1CCS(=O)(=O)C1)N1C(=O)/C(=C/c2ccc(F)cc2)SC1=S (stereo not drawn),–,–,–,–,·
CNc1cncc(-c2cccc(OC)c2F)n1,·,·,·,–,·
CC1(C(=O)NCc2ccccc2)CN(S(C)(=O)=O)CC(=O)N1Cc1cccc(C(F)(F)F)c1 (stereo not drawn),·,·,·,–,·
SMILES,dFosB act-1,VIM-2 inhibitor,IMP-1 inh,HTR2A ag,dFosB act-2
CCCNc1c(NS(=O)(=O)c2ccc3c(c2)CCCC3)c(=O)oc2ccccc12,59.7,–,–,–,–
C=CCNC(=O)c1cc(-c2ccc3c(c2)OCO3)on1,–,–,–,–,·
CCOc1ccc(NC(=O)CCC(=O)NNC(=O)Nc2cccc(Cl)c2)cc1,34,–,–,–,–
Cc1cccc(C(=O)OCC(=O)c2c(C)[nH]c3ccccc23)c1O,27.8,·,·,–,–
Cc1ccccc1N(C(=O)c1snc(C(N)=O)c1N)C(C(=O)NCc1ccccc1)c1ccc(O)cc1 (stereo not drawn),40.9,–,–,–,–
N/C(=N\c1nc(CSc2nnnn2-c2ccccc2)cc(=O)[nH]1)Nc1ccccc1,·,–,–,·,·
